Sampled rows, rich in hits. Any-hit rate of the full collection: about 2%.
PglD DTNB: inhibitors of Campylobacter jejuni PglD acetyltransferase | AID 602405 | inhibition, % at 12.5 µM | 360,000 compounds, 0.098% hits | purified PglD enzyme, DTNB colorimetric CoA detection; in the data active = inhibition above about 16%, passing the limit was not always enough
Ecoli rRNA inh: selective bacterial rRNA inhibition in E. coli | GFP signal change (wild-type ribosome), % (concentration not given with the values) | AID 720706 | E. coli WT GFP vs humanized-ribosome RFP mutants, fluorescence, 24 h; hits give low values; DMSO median 0, no signal -100 | 350,000 compounds, 1.6% hits;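 active = significant combined selectivity score with lowered wild-type GFP, culture density cut under 30%, mutant RFP and density less affected; inactive = any of these conditions unmet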
XiGFP reactiv: activators of X-chromosome reactivation in mouse fibroblasts. activation, % at 7.58 µM. 360,000 compounds, 0.055% hits. XiGFP mouse fibroblasts, % GFP-positive cells imaging, 3 d; cells co-treated with 5-aza-dC sensitizer; scaled so ellipticine positive control = 100%;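 active = mean normalized replicate activation at least 10% and every replicate at or above 10%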
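Assay system: SV40-immortalized XiGFP fibroblast cells, line 68-5-11; buffer or medium: DMEM plus 5-aza-dC sensitizer; compound: one concentration, pinned; timing: compounds 3 days, fix/stain 15 min at room temperature; benchmarks: positive control ellipticine, 6 µM final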
RAD54 inh: blocks human RAD54 Holliday junction branch migration. FAM/BHQ fluorescence. Q92698. 360,000 compounds, 0.14% hits. inhibition, % at 10.4 µM;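 active = mean normalized replicate activity at least 40 and at least half of replicates scoring 40 or more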;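 note: inhibitors cause a drop in the FAM fluorescence signal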
RAD52 inh: blocks human RAD52 DNA annealing | P43351 | recombinant RAD52 DNA annealing, FRET fluorescence | inhibition, % at 18.7 µM | 360,000 compounds, 0.46% hits;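 active = every replicate showing at least 50% inhibition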
E-sel inducer: E-selectin induction on HUVECs; P16581; HUVEC E-selectin immunofluorescence imaging; normalized: neutral wells 0, TNF-alpha wells 100; activation, % at 7.58 µM; 260,000 compounds, 0.37% hits; AID 686992;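 active = mean E-selectin-positive cell signal at least 10% of the positive control, reached in at least 60% of replicates, without over 20% cell loss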
Target sequence (P16581 whole entry, looked up): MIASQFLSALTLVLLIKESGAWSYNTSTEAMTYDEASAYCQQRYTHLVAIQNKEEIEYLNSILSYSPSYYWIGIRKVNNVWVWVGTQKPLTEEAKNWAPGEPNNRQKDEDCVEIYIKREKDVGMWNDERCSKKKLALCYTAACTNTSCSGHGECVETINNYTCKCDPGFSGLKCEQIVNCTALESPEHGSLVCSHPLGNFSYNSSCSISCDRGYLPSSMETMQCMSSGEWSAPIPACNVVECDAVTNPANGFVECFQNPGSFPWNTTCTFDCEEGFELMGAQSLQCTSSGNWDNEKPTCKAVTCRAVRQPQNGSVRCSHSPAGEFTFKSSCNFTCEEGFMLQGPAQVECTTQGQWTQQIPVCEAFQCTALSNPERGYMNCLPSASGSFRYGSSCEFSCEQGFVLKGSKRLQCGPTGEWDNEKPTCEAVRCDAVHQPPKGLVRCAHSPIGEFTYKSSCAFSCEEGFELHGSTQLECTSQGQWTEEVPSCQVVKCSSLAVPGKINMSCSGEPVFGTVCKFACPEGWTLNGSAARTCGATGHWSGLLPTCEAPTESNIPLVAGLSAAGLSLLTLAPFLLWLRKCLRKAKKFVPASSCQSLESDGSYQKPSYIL
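Test system: HUVEC; input: 3,000 HUVEC/well; measured by: immunofluorescence imaging; read-out: % PE-positive cells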
Hits are given with their value; - = inactive; . = no result given; ! = repeats disagree.

SMILES	PglD DTNB	Ecoli rRNA inh	XiGFP reactiv	RAD54 inh	RAD52 inh	E-sel inducer
COc1ccc(C2N(c3ccccc3)C(=O)C2(F)F)cc1OC (stereo unspecified)	-	-23	-	-	-	-
Cn1cc(/C=C/C(=O)N2CCCC(C(=O)c3cccc(C(F)(F)F)c3)C2)cn1 (stereo unspecified)	-	-29	-	-	-	.
CCS(=O)(=O)Nc1ccc2c(c1)C(=O)N(C)[C@@H]1CC[C@@H](CC(=O)NCc3ccc(OC)cc3)O[C@@H]1CO2	-	-	-	-	-	-
C[C@@H]1CN([C@@H](C)CO)C(=O)c2cc(NC(=O)Nc3ccc(C(F)(F)F)cc3)ccc2O[C@@H]1CN(C)Cc1ccc(Oc2ccccc2)cc1	-	-	-	-	-	100.4
CC(C)(C)[S@@](=O)N1Cc2cc(C(=O)NCc3ccccc3F)nc(-c3cccc(-c4cncnc4)c3)c2[C@H]1CCO	-	-	-	-	-	.
CN(C)C(=O)C[C@H]1C=C[C@H](NC(=O)NC2CCCC2)[C@@H](CO)O1	-	-	-	-	-	-
C=CCn1c(O)c(C2=c3ccccc3=NC2=O)sc1=Nc1ccc(O)cc1	-	-8.0	-	-	-	-
c1ccc(CN2CCN(c3ncccn3)CC2)cc1	-	-	-	-	-	-
CC(C)Cn1c(SC(C)C(=O)Nc2ccc(N3CCOCC3)cc2)nc2ccccc21 (stereo unspecified)	.	-	-	.	-	.
O=C(Nc1cc(F)ccc1F)N1[C@@H]2CNC[C@H]1C2c1ccc(-c2ccncc2)cc1 (stereo partly specified)	.	-	-	.	-	-
Nc1nc(-c2ccccc2)c(-c2ccccc2)n1N	.	-	-	.	-	-
COc1ccc(-c2cc(NC=O)c3ncc(-c4cccc(OC)c4)n3c2)cc1	-	-	-	-	-	-
Cn1c(-c2ccccc2)c(CCO)c2ccccc21	-	.	.	-	.	.
C=CCn1c(SCC(=O)NNC(=S)Nc2ccccc2)nnc1-c1ccccc1	-	-16	-	-	-	-
Cc1ccc(S(=O)(=O)Nc2ccc3c(c2)C(=O)N([C@H](C)CO)C[C@H](C)[C@H](CN(C)Cc2ccc4c(c2)OCO4)O3)cc1	-	-	-	-	-	-
CC1=C(C(=O)OCc2ccccc2)C(c2ccc(-c3ccccc3)cc2)NC(=O)N1CCCCCC(=O)O (stereo unspecified)	-	-34.4	-	-	-	-
COc1ccc(/C=C/C(=O)Nc2ccccc2)cc1S(=O)(=O)N1CCOCC1	.	-18	.	.	-	-
CCOCCCNC(=O)CN1C(=O)/C(=C/c2ccccc2C)Sc2ccccc21	-	-	-	-	-	-
CC(=O)Nc1cccc(-c2csc(NCc3ccccc3)n2)c1	.	-29.8	-	.	-	-
O=C(c1cccc(F)c1)N1CCCCN2[C@H](CO)[C@@H](c3ccc(-c4ccc(F)cc4)cc3)[C@H]2C1	-	.	.	-	-	.
C/C=C/c1ccc([C@@H]2[C@H]3CN(C(=O)Nc4cccc(OC)c4)CC(=O)N3[C@H]2CO)cc1	.	-	-	.	-	-
Cc1cc(N)n(-c2ccc(S(=O)(=O)c3ccc(C(C)C)cc3)cc2)n1	.	-26	-	.	-	.
COc1ccc2oc(C)c(C(=O)c3ccccc3)c2c1	.	-30	-	.	-	-
CCCN1CCN(C(=O)c2ccc(CS(=O)c3ccc(Cl)cc3)o2)CC1 (stereo unspecified)	-	-	-	-	-	49
CO[C@@H]1CN(C)C(=O)c2ccc(NS(C)(=O)=O)cc2OC[C@H](C)N(S(C)(=O)=O)C[C@H]1C	-	-	-	-	-	-
SMILES	PglD DTNB	Ecoli rRNA inh	XiGFP reactiv	RAD54 inh	RAD52 inh	E-sel inducer
CC(Oc1cc2oc(=O)c3c(c2cc1Cl)CCCC3)C(=O)NCC1CCC(C(=O)O)CC1 (stereo unspecified)	-	-	-	-	-	87
O=C(Cc1ccccn1)N1CC[C@@H]2[C@H](CO)Nc3ccc(-c4cccc(F)c4)cc3[C@@H]21	-	-	-	-	-	-
Cc1ccccc1NC(=O)c1cc[n+]([O-])cc1	.	-	-	.	-	41
COC(=O)C1=C(C)OC(N)=C(C#N)C1C1CCCCC1 (stereo unspecified)	-	-20.9	.	-	-	.
CN1C(=O)C(CC(=O)NCCc2ccccc2)N(NC(=O)c2ccc(Cl)cc2)C1=S (stereo unspecified)	-	-	-	-	-	.
COc1ccc(C(=O)Nc2ccc3[nH]ccc3c2)cc1	.	-31	-	.	-	34
COc1ccccc1N1CCN(c2ccc([N+](=O)[O-])cn2)CC1	-	-20.9	-	-	-	.
CC(C)(C)c1ccccc1OCCCCCn1ccnc1	.	-55	-	.	-	-
COc1ccc(NC(=O)C2CC3C=CC2C3)c([N+](=O)[O-])c1 (stereo unspecified)	.	-21.8	-	.	-	-
Cc1ccsc1C(=O)C1CCCN(Cc2cn(C)nc2-c2ccccc2)C1 (stereo unspecified)	.	-	-	.	-	-
C[C@H](CO)N1C[C@H](C)[C@@H](CN(C)C(=O)c2cccnc2)Oc2cc(C3=CCCC3)ccc2S1(=O)=O	-	-	-	-	-	-
COCC(=O)N1[C@H](CO)[C@@H](c2ccccc2-c2ccccc2)[C@@H]1C#N	.	-	-	.	-	-
CCCN1CCN(C(=O)c2ccc(CS(=O)c3ccc(Br)cc3)o2)CC1 (stereo unspecified)	-	-	-	-	-	.
N#CC1(NC(=O)CSc2nc3ccccc3s2)CCCCC1	-	-	-	-	-	.
CCCN(C)C[C@H]1OCCCC[C@@H](C)Oc2ccc(NC(=O)Nc3ccc(OC)cc3)cc2C(=O)N([C@@H](C)CO)C[C@H]1C	-	-	-	-	53	-
CC(C)c1ccc(C(=O)Nc2nnc(S(=O)(=O)N3CCCCC3)s2)cc1	-	-	-	-	-	44.8
CC(C)Cn1c(SCC(=O)N2CCN(S(=O)(=O)c3ccccc3)CC2)nc2ccccc21	-	-31.9	.	-	-	.
Cc1ccccc1CSc1[nH]c(=O)ncc1C	-	-	-	-	-	.
O=C(COC(=O)c1ccccc1C(=O)c1ccc(Cl)cc1)NCCc1ccccc1	-	-29.2	-	-	-	-
CCOC(CNC(=O)c1cc2c(=O)n(CC)c3ccccc3c2s1)OCC	-	-	-	-	-	-
CC1CCCN(C(=O)COc2ccc3c(c2)OCO3)C1 (stereo unspecified)	-	-	-	-	-	-
CC(=O)N[C@@H]1C[C@@H]2O[C@H](CO)CC[C@@H]2O[C@@H]1CCc1ccc(-c2ccc(F)cc2)cc1	.	.	.	.	-	.
O=C(c1ccc(Oc2cc(Cl)cc(Cl)c2)o1)N1CCCCC1	-	-49	-	-	-	-
CCN(C(=O)Cn1ccc(C(F)(F)F)n1)c1c(N)n(Cc2ccccc2)c(=O)[nH]c1=O	-	-	-	-	-	110
O=C(NNC(=O)C12CC3CC(CC(C3)C1)C2)c1ccccn1	-	-43.3	-	-	-	-
O=C(CC1CC1)N1CC(=O)N2[C@H](CO)[C@@H](c3ccc(-c4ccccc4)cc3)[C@@H]2C1	.	-	-	.	-	-

Screening data: PubChem BioAssay, Broad Institute
